Among the data in ChEMBL document CHEMBL3286129, “Optimization of peptidomimetic boronates bearing a P3 bicyclic scaffold as proteasome inhibitors” (Eur J Med Chem, 2014) are Ki, inhibition and growth values, retold here.

Active and inactive are the calls of the source. The rule behind the calls is not given here. Where only a bound is given, the exact number is not on record here.

Assay [1] has as its target T1, Proteasome Macropain subunit MB1 (Homo sapiens, UniProt P28074).
T1 sequence (P28074 whole entry): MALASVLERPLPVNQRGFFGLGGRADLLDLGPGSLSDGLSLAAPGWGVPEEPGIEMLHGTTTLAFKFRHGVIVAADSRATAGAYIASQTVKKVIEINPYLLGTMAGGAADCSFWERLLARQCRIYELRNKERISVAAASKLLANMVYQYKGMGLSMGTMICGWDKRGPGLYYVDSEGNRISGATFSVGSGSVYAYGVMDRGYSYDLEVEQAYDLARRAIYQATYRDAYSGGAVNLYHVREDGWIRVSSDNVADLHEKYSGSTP
Kind of assay: Inhibition of chymotrypsin-like activity of 20S proteasome in human erythrocytes using Suc-Leu-Leu-Val-Tyr-AMC as substrate by fluorescence assay.

A further assay addresses T2, Proteasome component C5 (Homo sapiens, UniProt P20618).
T2 sequence (P20618 whole entry): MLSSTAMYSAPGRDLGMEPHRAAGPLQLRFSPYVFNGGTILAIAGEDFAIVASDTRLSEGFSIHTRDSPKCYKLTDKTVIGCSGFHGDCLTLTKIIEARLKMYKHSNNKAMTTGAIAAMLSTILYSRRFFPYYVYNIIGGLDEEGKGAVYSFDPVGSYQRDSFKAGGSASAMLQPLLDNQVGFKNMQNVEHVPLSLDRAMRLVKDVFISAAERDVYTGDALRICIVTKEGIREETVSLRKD
The experiment in a line: Inhibition of PGPH-like activity of 20S proteasome in human erythrocytes using Z-Leu-Leu-Glu-AMC as substrate by fluorescence assay. In outline:
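Human 20S proteasome 0.004 mg/mL, 30 °C, 50 mM Tris pH 7.5 with 25 mM KCl, 10 mM NaCl, 1 mM MgCl2, 0.03% SDS, 5% DMSO. Ki from 4-parameter IC50 fit of progress curves, corrected to zero substrate via Km. Mean of three.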

The target in assay [2] is Proteasome Macropain subunit (Homo sapiens) (UniProt P49721). The experiment in a line: Inhibition of trypsin-like activity of 20S proteasome in human erythrocytes using Boc-Leu-Arg-Arg-AMC as substrate by fluorescence assay. The assay is classed as cell-based. The procedure, abridged: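 Human 20S proteasome 0.0025 mg/mL at 30 °C in 50 mM Tris pH 7.4, 50 mM NaCl, 0.5 mM EDTA, 0.03% SDS, 7.5% DMSO. Varied inhibitor concentrations; AMC release monitored continuously for 10 min, ex 380/em 460 nm. Ki derived from progress-curve IC50 fit.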

A further assay has as its target Chymotrypsinogen A (Bos taurus, UniProt P00766). Kind of assay: Inhibition of bovine pancreatic alpha-chymotrypsin using Suc-Leu-Leu-Val-Tyr-AMC as substrate by fluorescence assay. The procedure, abridged: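 Enzyme incubated at 20 °C in 50 mM Tris pH 8.0, 100 mM NaCl, 5 mM EDTA, 7.5% DMSO with varied inhibitor concentrations. Substrate hydrolysis followed for 10 min. Ki from progress curves; mean of three determinations.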

For assay [3], the target named is Proteasome component C5 (Homo sapiens) (UniProt P20618). The experiment in a line: Inhibition of PGPH-like activity of 20S proteasome in human erythrocytes using Z-Leu-Leu-Glu-AMC as substrate at 20 uM by fluorescence assay relative to control. In outline: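 Single-concentration screen of PGPH activity. Human 20S proteasome (0.004 mg/mL) at 30 °C in 50 mM Tris pH 7.5 with 25 mM KCl, 10 mM NaCl, 1 mM MgCl2, 0.03% SDS, 5% DMSO; equivalent DMSO as control. AMC fluorescence at ex 380/em 460 nm.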

For assay [4], the target named is T3, Proteasome Macropain subunit MB1 (Homo sapiens) (UniProt P28074).
T3 sequence (whole entry): T1 sequence (P28074 whole entry)
The experiment in a line: Inhibition of chymotrypsin-like activity of 20S proteasome in human erythrocytes using Suc-Leu-Leu-Val-Tyr-AMC as substrate at 20 uM by fluorescence assay relative to control. In outline: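 Single inhibitor concentration, equivalent DMSO as negative control. AMC fluorescence read at ex 380/em 460 nm; percent inhibition of ChT-L activity.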

Assay [5] is described as follows: Cytotoxicity against human NSCLC cells assessed as cell growth at 10 uM relative to control. The note with it: read-out: Activity. The format is functional. The procedure, abridged: (§1)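 Single-concentration screen against a panel of human cancer cell lines. Each value is the mean percent growth across the cell lines of that tumour subpanel.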
The nature of assay [6]: Cytotoxicity against human colon cancer cells assessed as cell growth at 10 uM relative to control. The assay is classed as functional. The note with it: Cancer cell lines, read-out: Activity. The procedure, abridged: as §1
Assay [7] can be described thus: Cytotoxicity against human ovarian cancer cells assessed as cell growth at 10 uM relative to control. The assay is classed as functional. The note with it: Cancer cell lines, read-out: Activity. The procedure, abridged:
as §1

Assay [8] in a line: Cytotoxicity against human prostate cancer cells assessed as cell growth at 10 uM relative to control. The note with it: Cancer cell lines, read-out: Activity. The format is functional. The procedure, abridged: as §1
Assay [9] is described as follows: Cytotoxicity against human CNSC cells assessed as cell growth at 10 uM relative to control. The assay is classed as functional. Conditions: read-out: Activity. In outline:
as §1

Assay [10] in a line: Cytotoxicity against human leukemia cells assessed as cell growth at 10 uM relative to control. The assay is classed as functional. Conditions: read-out: Activity. The procedure, abridged: as §1
Assay [11] in a line: Cytotoxicity against human breast cancer cells assessed as cell growth at 10 uM relative to control. The format is functional. The note with it: Cancer cell lines, read-out: Activity. In outline:
as §1

A short description of assay [12]: Cytotoxicity against human renal cancer cells assessed as cell growth at 10 uM relative to control. The assay is classed as functional. The note with it: Cancer cell lines, read-out: Activity. In outline: as §1
Assay [13] in a line: Cytotoxicity against human melanoma cells assessed as cell growth at 10 uM relative to control. The note with it: read-out: Activity. The assay is classed as functional. The procedure, abridged: as §1

Broadly, the Ki is the equilibrium dissociation constant of an inhibitor or competing ligand from its target. A word on the inhibition: it is the drop in the measured response relative to a control, in per cent.

Proteasome Macropain subunit (Homo sapiens), sequence (P49721 whole entry): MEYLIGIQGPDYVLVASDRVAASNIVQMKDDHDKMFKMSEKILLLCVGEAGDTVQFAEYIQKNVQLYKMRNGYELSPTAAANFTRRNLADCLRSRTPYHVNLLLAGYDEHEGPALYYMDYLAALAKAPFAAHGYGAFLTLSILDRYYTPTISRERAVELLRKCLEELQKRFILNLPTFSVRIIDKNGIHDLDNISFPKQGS

In the case of `CC(C)CCNC(=O)CCn1ccc2ncccc2c1=O`, the Ki in assay [1] (read-out: Ki) is 4.57 µM; at Proteasome component C5, “Not Active”. Also, the inhibition result in assay [2] is “inactive”.
In the case of `CC(C)CCNC(=O)CCn1cc(Br)c2ncccc2c1=O`, the Ki in assay [1] (read-out: Ki) is 0.08 µM; at Chymotrypsinogen A it was “Not Active”. Besides, the inhibition result in [2] is “inactive”. The compound also yielded an inhibition in [3] of 44%.
Turning to `CC(C)C[C@H](NC(=O)CCn1cc(Br)c2ncccc2c1=O)B(O)O`, the Ki entry (in assay [1]; at Proteasome component C5; on Chymotrypsinogen A) was “Not Active” each time. In assay [4], the inhibition was more than 40%. Further, the inhibition result in assay [2] was “inactive”.
Consider `CC(C)CCNC(=O)CCn1ccc2ccc(Br)cc2c1=O`, for which the growth at 10 µM in assay [5] was determined as 97.7%; in assay [6], 104%; in [7], 104%; in [8], 103%; in [9], 97.2%; in assay [10] it was 83.4%. For the same compound, the growth at 10 µM in assay [11] came out at 94.5%; in assay [12], 86.1%; in assay [13], 94%. In assay [2], the inhibition entry is “inactive”.
As for `COc1cc2ccn(CCC(=O)N[C@@H](CC(C)C)B(O)O)c(=O)c2cc1OC`, the growth at 10 µM in [5] amounted to 90.3%; in assay [6], 90.8%; in assay [7] it was 92.6%; in [8], 98.8%; in assay [9], 78.3%; in assay [10], 59%. The growth at 10 µM stood at 56.9% in assay [11], 89% in assay [12] and 63.7% in assay [13]. The values for the Ki (in [1] (read-out: Ki); at Chymotrypsinogen A) were 0.085 µM and “Not Active”, respectively. Moreover, the inhibition in assay [4] was more than 40%. For the same compound, the inhibition entry in assay [2] was “inactive”.
On to `CC(C)CCNC(=O)Cn1ccc2ccc(Br)cc2c1=O`, for which the Ki is 2.34 µM in assay [1] (read-out: Ki), “Not Active” at Proteasome component C5 and “Not Active” at Chymotrypsinogen A. Moreover, the inhibition entry in [2] is “inactive”.
With `CC(C)C[C@H](NC(=O)Cn1ccc2ccccc2c1=O)B(O)O`, the growth at 10 µM in assay [5] came out at 75.6%; in assay [6] it was 57.9%; in assay [7], 86.7%; in assay [8] it was 80.2%; in assay [9] it was 71%; in assay [10], 23.1%. Moreover, the values for the growth at 10 µM in [11], in assay [12] and in assay [13] were 51.3%, 39.8% and 43.5%, respectively. Also, the Ki in assay [1] (read-out: Ki) was determined as 0.49 µM; at Chymotrypsinogen A (read-out: Ki) it was 9.11 µM. The inhibition in [4] is more than 40%. In addition, the inhibition result in assay [2] is “inactive”.
`CC(C)CCNC(=O)Cn1ccc2ccccc2c1=O`: the growth at 10 µM in assay [5] was 97.2%; in assay [6], 100%; in assay [7] it was 104%; in assay [8], 101%; in assay [9], 102%; in assay [10], 99.5%. Moreover, the growth at 10 µM is 103% in assay [11], 97.4% in assay [12] and 104% in [13]. The inhibition result in assay [2] was “inactive”.
As to `COc1cc2ccn(CC(=O)N[C@@H](CC(C)C)B(O)O)c(=O)c2cc1OC`, the growth at 10 µM in assay [5] was 102%; in assay [6] it was 104%; in assay [7] it was 103%; in [8] it was 100%; in [9], 99.6%; in assay [10] it was 98.8%. Also, the growth at 10 µM came out at 99% in [11], 98.5% in [12] and 104% in assay [13]. In addition, the Ki result (in assay [1]; on Proteasome component C5; on Chymotrypsinogen A) was “Not Active” in each case. This compound also showed an inhibition in assay [4] of more than 40%. For the same compound, the inhibition entry in assay [2] is “inactive”.
As to `CC(C)C[C@H](NC(=O)Cn1ccc2ncccc2c1=O)B(O)O`, the Ki entry at Chymotrypsinogen A was “Not Active”. The inhibition result in assay [2] was “inactive”.
With `COc1cc2ccn(CCC(=O)NCCC(C)C)c(=O)c2cc1OC`, the growth at 10 µM came to 99.2% in assay [5]; 106% in assay [6]; 103% in [7]; 103% in assay [8]; 98% in assay [9]; 108% in [10]. In addition, the growth at 10 µM in assay [11] came out at 103%; in [12], 95.3%; in assay [13], 106%. For the same compound, the inhibition result in assay [2] was “inactive”.
Consider `CC(C)C[C@H](NC(=O)Cn1cc(Br)c2ncccc2c1=O)B(O)O`, for which, on Chymotrypsinogen A, the Ki result was “Not Active”. For the same compound, in [2], the inhibition entry is “inactive”.
